Measurements published in publication PMC6338520 (Cell chemical biology, 2018).

Assays:
PC3 cell lysate = experiment: QStE hydrolysis in PC3 cell lysate with inhibitors; type: biochemical, human; conditions: lysate 20 μg, inhibitor 10 μM, 30 min on ice, QStE 5 μM; three replicates
mouse liver lysates = experiment: Substrate hydrolysis in mouse liver homogenate with or without Palmostatin B; type: biochemical; conditions: lysate 20 μg; for substrate processing by mouse liver lysates: substrate 5 μM
Procedure, shortened: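 Liver from 14-week-old virgin female C57BL/6 mice, washed twice in cold PBS, minced, sonicated in cold PBS, clarified, protein quantified by BCA. Homogenate (20 μg) preincubated with DMSO or Palmostatin B (10 μM) for 30 min on ice, then fluorogenic thioester substrate or colorimetric esterase substrate 4-NPO added (5 μM). Hydrolysis plotted.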

T. gondii lysates = experiment: In situ depalmitoylase activity in T. gondii lysates; type: biochemical, Toxoplasma gondii; conditions: ASC20KRNT 2.5 μM, Ku80 T. gondii lysate 5 μg, inhibitor 10 μM
HsAPT1 = HsAPT1 (Homo sapiens, UniProt O75608); experiment: Steady-state kinetics of fluorogenic substrate hydrolysis by recombinant HsAPT1; type: biochemical; conditions: QStE 10 μM, HsAPT1 50 nM
Chain of HsAPT1 (O75608 whole entry): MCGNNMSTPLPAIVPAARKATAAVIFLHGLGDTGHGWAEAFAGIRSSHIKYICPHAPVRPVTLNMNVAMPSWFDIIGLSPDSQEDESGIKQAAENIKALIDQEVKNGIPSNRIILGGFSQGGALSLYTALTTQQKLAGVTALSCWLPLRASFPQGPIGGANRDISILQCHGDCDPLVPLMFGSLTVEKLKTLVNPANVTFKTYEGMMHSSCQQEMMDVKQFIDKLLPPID

[1] = system: HsAPT1, HsAPT2 and TgPPT1; experiment: Steady-state kinetics, statement made for all three depalmitoylases together; type: biochemical; conditions: all three enzymes
[2] = Solubility of the quenched substrates in buffer; type: physicochemical; conditions: method not described
phospholipase A2 (PLA2) = phospholipase A2 (PLA2) (Sus scrofa, UniProt P00592); experiment: QStE hydrolysis by recombinant PLA2; type: biochemical; conditions: QStE 10 μM, PLA2 500 nM
Chain of phospholipase A2 (PLA2) (P00592 23-146): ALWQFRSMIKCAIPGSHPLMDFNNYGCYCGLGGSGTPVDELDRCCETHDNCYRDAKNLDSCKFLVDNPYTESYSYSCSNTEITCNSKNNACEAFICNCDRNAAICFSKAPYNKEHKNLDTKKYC

[3] = target: T1, monoacylglycerol lipase (MGLL) (Homo sapiens, UniProt Q99685); experiment: QStE hydrolysis by recombinant MGLL; type: biochemical; conditions: QStE 10 μM, MGLL 500 nM
T1 sequence (Q99685 1-303): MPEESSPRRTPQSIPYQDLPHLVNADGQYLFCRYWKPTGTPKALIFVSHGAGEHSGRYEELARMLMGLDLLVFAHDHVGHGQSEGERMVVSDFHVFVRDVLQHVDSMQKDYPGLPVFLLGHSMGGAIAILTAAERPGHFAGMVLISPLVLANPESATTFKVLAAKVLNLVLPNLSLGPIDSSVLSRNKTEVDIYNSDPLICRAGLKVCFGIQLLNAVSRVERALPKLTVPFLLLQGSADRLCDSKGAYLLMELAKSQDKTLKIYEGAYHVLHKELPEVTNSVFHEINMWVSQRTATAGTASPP

TgPPT1 = TgPPT1 (Toxoplasma gondii, UniProt S4UG63); experiment: Steady-state kinetics of fluorogenic substrate hydrolysis by recombinant TgPPT1; type: biochemical; conditions: QStE 10 μM, TgPPT1 100 nM

Q: With `O=S(=O)(F)Cc1ccccc1` [PMSF, phenylmethylsulfonyl fluoride] as the compound, how does the “effect of inhibitor on QStE processing in PC3 cell lysate” value (PC3 cell lysate) read?
A: did not reduce

Q: Which “effect of inhibitor on QStE processing in PC3 cell lysate” value (PC3 cell lysate) does the source give for `CCCCCCCCCC[C@@H]1C(=O)O[C@H]1CCc1ccc(OC)c(OC)c1` [PalmB, Palmostatin B] here?
A: completely block

Q: And the “effect of inhibitor on 4-NPO processing in mouse liver lysates” value (mouse liver lysates; inhibitor 10 μM, 30 min on ice, 4-NPO 5 μM)?
A: only slightly reduced

Q: And the “effect of inhibitor on QStE processing in mouse liver lysates” value (mouse liver lysates; inhibitor 10 μM, 30 min on ice, QStE 5 μM)?
A: completely blocked

Q: And the “effect of inhibitor on activity in T. gondii lysate” value (T. gondii lysates)?
A: completely abolished

Q: With `O=C(CN1CCN(C(=O)c2ccco2)CC1)Nc1cc(C(F)(F)F)ccc1Cl` [ML348] as the compound, how does the “effect of inhibitor on QStE processing in PC3 cell lysate” value (PC3 cell lysate) read?
A: only minor reductions

Q: For `CCCCCCCCCCCCCCCCS(=O)(=O)F` [HDSF, hexadecylsulfonyl fluoride], which “effect of inhibitor on QStE processing in PC3 cell lysate” value (PC3 cell lysate) is on record?
A: only minor reductions

Q: Which “effect of inhibitor on QStE processing in PC3 cell lysate” value (PC3 cell lysate) does the source give for `COc1ccc(N2CCN(C(=O)c3cc4c(s3)-c3ccccc3S(=O)(=O)C4)CC2)cc1` [ML349] here?
A: only minor reductions

Q: With `CCCCCCCC(=O)Oc1ccc([N+](=O)[O-])cc1` [4-NPO, 4-nitrophenyl octanoate] as the compound, how does the “substrate processing by mouse liver lysates” value (mouse liver lysates) read?
A: more effectively processed

Q: For `CN(C)c1ccc(/N=N/c2ccc(C(=O)NCCCn3cc(CCCCCCCCCCCCCCCC(=O)SC[C@H](NC(=O)c4cc5ccc(O)cc5oc4=O)C(=O)N4CCOCC4)nn3)cc2)cc1` [QStE, (R)-S-(2-(7-hydroxy-2-oxo-2H-chromene-3-carboxamido)-3-morpholino-3-oxopropyl) (E)-16-(1-(3-(4-((4-(dimethylamino)phenyl)diazenyl)benzamido)propyl)-1H-1,2,3-triazol-4-yl)hexadecanethioate], which “QStE hydrolysis by APT1, specificity panel” value (HsAPT1) is on record?
A: readily hydrolyzed

Q: What about the “catalytic efficiency for QStE compared to QSE, times greater” value [1] of the same compound?
A: 10-30 times

Q: What about the “soluble in aqueous buffer at concentrations up to” value ([2]; aqueous buffer) of the same compound?
A: up to 100 μM

Q: And the “soluble in detergent supplemented buffer at concentrations up to” value ([2]; buffer with CHAPS, 10 mM)?
A: up to 500 μM

Q: And the “substrate processing by mouse liver lysates” value (mouse liver lysates)?
A: robust processing

Q: What about the “QStE hydrolysis by PLA2” value (phospholipase A2 (PLA2)) of the same compound?
A: not hydrolyzed

Q: And the “QStE hydrolysis by MGLL” value [3]?
A: not hydrolyzed

Q: And the “QStE hydrolysis by TgPPT1, specificity panel” value (TgPPT1)?
A: readily hydrolyzed
